Legend:
[1] = biological target: T1, Polyunsaturated fatty acid 5-lipoxygenase (Homo sapiens, UniProt P09917); assay: Inhibition of 5-LOX
T1 sequence (P09917 whole entry): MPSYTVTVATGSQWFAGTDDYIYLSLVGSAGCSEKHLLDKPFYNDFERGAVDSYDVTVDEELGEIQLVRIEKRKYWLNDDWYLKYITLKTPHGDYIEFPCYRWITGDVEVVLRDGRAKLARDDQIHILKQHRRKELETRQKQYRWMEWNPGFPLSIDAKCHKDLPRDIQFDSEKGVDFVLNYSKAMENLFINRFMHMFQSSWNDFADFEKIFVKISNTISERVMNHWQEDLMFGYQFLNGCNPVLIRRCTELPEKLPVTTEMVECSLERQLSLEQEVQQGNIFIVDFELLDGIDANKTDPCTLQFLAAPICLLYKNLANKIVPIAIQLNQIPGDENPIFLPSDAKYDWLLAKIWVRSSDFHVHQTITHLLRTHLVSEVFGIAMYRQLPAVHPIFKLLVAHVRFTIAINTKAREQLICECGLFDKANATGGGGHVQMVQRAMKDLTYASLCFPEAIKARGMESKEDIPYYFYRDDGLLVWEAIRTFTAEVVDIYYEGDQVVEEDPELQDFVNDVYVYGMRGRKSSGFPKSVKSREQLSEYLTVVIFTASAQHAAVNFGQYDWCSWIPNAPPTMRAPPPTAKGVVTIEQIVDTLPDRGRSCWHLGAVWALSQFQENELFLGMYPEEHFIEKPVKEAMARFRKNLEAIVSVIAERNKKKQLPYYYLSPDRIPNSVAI
Summary of the method: (§1)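 5-LO was human recombinant, expressed in E. coli JM 109 (pT3-5LO). Lysis, ammonium sulfate precipitation and a 100000g spin gave the S100 supernatant used as enzyme source. The assay contained 1 mM ATP and test compound or DMSO vehicle, and the enzyme was incubated with 20 µM arachidonic acid.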

[2] = biological target: T1, Polyunsaturated fatty acid 5-lipoxygenase; assay: Inhibition of 5-LOX in A-23187-stimulated PNML
Summary of the method: (§2)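 Freshly isolated human PMNL (10^7 in 1 mL PBS with 1 mg/mL glucose and 1 mM CaCl2) were preincubated with compound at 37 °C. They were then stimulated with 2.5 µM ionophore A23187 for 10 min at 37 °C and stopped with methanol, with prostaglandin B1 added as standard.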

[3] = biological target: T2, Polyunsaturated fatty acid 5-lipoxygenase (Homo sapiens) (UniProt P09917); assay: Inhibition of 5-LOX in A-23187-stimulated […] at 10 uM; summary of the method: as §2
T2 sequence (whole entry): T1 sequence (P09917 whole entry)

[4] = biological target: T2, Polyunsaturated fatty acid 5-lipoxygenase (Homo sapiens); assay: Inhibition of 5-LOX at 10 uM; summary of the method: as §1
[5] = biological target: T1, Polyunsaturated fatty acid 5-lipoxygenase; assay: Inhibition of 5-LOX in A23187 and arachidonic acid-stimulated […]
Summary of the method: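 Human PMNL (10^7/mL in PBS with glucose and 1 mM CaCl2) were preincubated with compound at 37 °C. They were then challenged with 2.5 µM A23187 plus 20 µM exogenous arachidonic acid for 10 min at 37 °C. The reaction was stopped with methanol and 5-LO products were quantified against a prostaglandin B1 standard.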

Row | SMILES | IC50 [1] [µM] | IC50 [2] [µM] | inhibition [3] [%] | inhibition [4] [%] | IC50 [5] [µM]
1 | CCOC(=O)c1c(NC(C)c2ccccc2)[nH]c2ccccc12 (stereo not given) | 9.8 | 9.7 | 53 | 51 | 5.9
2 | CCOC(=O)c1c(N2CCN(c3ccc(F)cc3)CC2)[nH]c2ccc(O)cc12 |  |  | 22 | 81 | 
3 | CC(=O)N(O)C/C=C/c1cccc(Oc2ccccc2)c1 |  |  | 93 | 86 | 
4 | CCOC(=O)c1c(Nc2ccc(C)cc2)[nH]c2ccc(O)cc12 | 5 | 5.2 | 76 | 77 | 
5 | CCOC(=O)c1c(N2CCN(Cc3ccccc3)CC2)[nH]c2ccc(O)cc12 |  |  | 15 | 61 | 
6 | CCOC(=O)c1c(N2CCCCC2)[nH]c2ccc(O)cc12 |  |  | 0 |  | 
7 | Nc1[nH]c2ccc(O)cc2c1C(=O)c1ccccc1 |  |  | 0 |  | 
8 | CCOC(=O)c1c(N2CCOCC2)[nH]c2ccc(O)cc12 |  |  | 0 |  | 
9 | CCOC(=O)c1c(Nc2cccc(Cl)c2)[nH]c2ccc(O)cc12 | 0.3 | 2.4 |  |  | 
10 | CC(Nc1[nH]c2ccc(O)cc2c1C#N)c1ccccc1 (stereo not given) | 10 | 2.8 | 85 | 62 | 4.1
11 | CCOC(=O)c1c(Nc2ccccc2)[nH]c2ccc(O)cc12 | 2.3 | 7.3 | 65 | 80 | 
12 | COC(=O)c1c(NC(C)c2ccccc2)[nH]c2ccc(O)cc12 (racemic) |  |  | 77 | 94 | 
13 | CCOC(=O)c1c(N(C)C)[nH]c2ccc(O)cc12 |  |  | 0 |  | 
14 | CCOC(=O)c1c(NC(C)c2ccccc2)[nH]c2ccc(O)cc12 (stereo not given) | 3 | 1.2 | 94 | 72 | 4.6
15 | CCOC(=O)c1c(Nc2cccnc2)[nH]c2ccc(O)cc12 |  |  | 19 | 24 | 
16 | C=CCN(CC=C)c1[nH]c2ccc(O)cc2c1C(=O)OCC | 7.1 | 7.2 | 71 | 65 | 
17 | CC(=O)c1c(N)[nH]c2ccc(O)cc12 |  |  | 0 |  | 
18 | CCOC(=O)c1c(N2CCCC2)[nH]c2ccc(O)cc12 |  |  | 0 |  | 
19 | CCOC(=O)c1c(N2CCN(c3ccccc3)CC2)n(C)c2ccc(OC)cc12 |  |  | 14 | 36 | 
20 | CCOC(=O)c1c(N2CCN(C)CC2)[nH]c2ccc(O)cc12 |  |  | 0 |  | 
21 | CCOC(=O)c1c(N2CCN(c3ccccc3)CC2)[nH]c2ccc(O)cc12 | 3.1 | > 20 | 22 | 79 | 
22 | N#Cc1c(N)[nH]c2ccc(O)cc12 |  |  | 0 |  | 
23 | COC(=O)c1c(NC(C)c2ccccc2)[nH]c2ccccc12 (stereo not given) |  |  | 48 | 42 | 
24 | CCOC(=O)c1c(N2CCN(c3ccc(Cl)cc3)CC2)[nH]c2ccc(O)cc12 | 2.3 | 5 | 84 | 69 | 5.8
